Experiment [1] is described as follows: Selectivity ratio of IC50 for human M21 cells to IC50 for human MCF7 cells. Type of experiment: functional. Summed up:
(§1)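 Ratio is IC50 in reference line over IC50 in sensitive line. […] Cells in DMEM with 5% calf serum at 37 °C. At least two experiments, triplicate cultures; assay accepted when relative SD < 10%.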

Another experiment deals with HT-29. As to the kind of experiment: Antiproliferative activity against human HT-29 cells after 48 hrs by SRB assay. In kind it is functional, cell-based. The note with it: HT-29, 48 h. In a few lines: (§2)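 SRB assay run as in the NCI screen with slight modifications. Seeding: HT-29 5.0 x 10^3, M21 3.5 x 10^3, MCF7 7.5 x 10^3 cells; cells preincubated 24 h. Drug in DMSO added at 0.75 to 1.0 x 10^5 nM for 48 h. TCA fixation, sulforhodamine B staining, absorbance 530-565 nm. At least two experiments in triplicate; runs accepted only when relative SD < 10%.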
In general terms: In SRB staining, fixed cells bind dye roughly in proportion to their protein.

The next experiment deals with M21. As to the kind of experiment: Antiproliferative activity against human M21 cells after 48 hrs by SRB assay. In kind it is functional, cell-based. The note with it: M21, 48 h. Summed up:
as §2

The next experiment deals with MCF7. As to the kind of experiment: Antiproliferative activity against human MCF7 cells after 48 hrs by SRB assay. Type of experiment: functional, cell-based. The note with it: MCF7, 48 h. Summed up: as §2
Experiment [2] can be described thus: Selectivity ratio of IC50 for human HT-29 cells to IC50 for human MCF7 cells. Type of experiment: functional. In a few lines:
as §1

Each structure is given as a SMILES string.

On to `CCCN1CCN(c2ccc(S(=O)(=O)Oc3cc(Cl)c(Cl)cc3Cl)cc2)C1=O`, for which the “Ratio IC50” value in experiment [1] was determined as 1.2; in experiment [2], 1.5. The results for the IC50 with HT-29, with M21 and in the experiment on MCF7 were 19 µM, 15 µM and 13 µM, respectively.
In the same order, the values of `CCCCN1CCN(c2ccc(S(=O)(=O)Oc3cccc(I)c3)cc2)C1=O` are 400, 170, 9.6 µM, 23 µM and 0.058 µM.
In the same order, the values of `CCCCN1CCN(c2ccc(S(=O)(=O)Oc3cc(Cl)cc(Cl)c3)cc2)C1=O` are 970, more than 1700, more than 100 µM, 58 µM and 0.06 µM.
In the case of `CN1CCN(c2ccc(S(=O)(=O)Oc3cccc(I)c3)cc2)C1=O`, the “Ratio IC50” value in experiment [1] worked out at 0.7; in experiment [2], 1.1. Also, the IC50 – broadly, the point on the concentration scale where inhibition reaches its midpoint – is 0.59 µM with HT-29, 0.4 µM in the experiment with M21 and 0.56 µM with MCF7.
In the case of `COc1cc(OS(=O)(=O)c2ccc(N3CCN(C)C3=O)cc2)cc(OC)c1OC`, the “Ratio IC50” value in experiment [1] and in experiment [2] was 0.5 in each case. Moreover, the IC50 was found to be 0.062 µM in the experiment with HT-29, 0.054 µM in the experiment with M21 and 0.12 µM in the experiment on MCF7.
With `CCCN1CCN(c2ccc(S(=O)(=O)Oc3ccc(C)cc3C)cc2)C1=O`, the entries for the “Ratio IC50” value in experiment [1] and in experiment [2] were 6.5 and 17, respectively. The values for the IC50 in the experiment with HT-29, in the experiment on M21 and in the experiment on MCF7 were 26 µM, 9.7 µM and 1.5 µM, respectively.
The matching figures for `CCN1CCN(c2ccc(S(=O)(=O)Oc3cccc(Cl)c3)cc2)C1=O`: 0.7, 1.3, 6.8 µM, 3.9 µM and 5.4 µM.
The matching figures for `COc1cccc(OS(=O)(=O)c2ccc(N3CCN(C)C3=O)cc2)c1`: 0.6, 0.8, 2.5 µM, 1.6 µM and 3 µM.
Turning to `CCCCN1CCN(c2ccc(S(=O)(=O)Oc3ccc(F)c(F)c3)cc2)C1=O`, the “Ratio IC50” value in experiment [1] and in experiment [2] was more than 130 throughout. The concentration for half-maximal inhibition (IC50) in the experiment with HT-29 is more than 100 µM; in the experiment on M21 it was more than 100 µM; with MCF7, 0.76 µM.
As for `CCCCN1CCN(c2ccc(S(=O)(=O)Oc3cccc(Cl)c3)cc2)C1=O`, the “Ratio IC50” value was found to be 820 in experiment [1] and 190 in experiment [2]. The IC50 in the experiment on HT-29 is 21 µM; with M21, 90 µM; in the experiment with MCF7 it was 0.11 µM.
The matching figures for `CN1CCN(c2ccc(S(=O)(=O)Oc3c(Cl)cc(Cl)cc3Cl)cc2)C1=O`: 0.6, 0.9, 2.5 µM, 1.7 µM and 2.9 µM.
In the same order, the values of `CCCN1CCN(c2ccc(S(=O)(=O)Oc3ccccc3OC)cc2)C1=O` are more than 7.7, more than 7.7, more than 100 µM, more than 100 µM and 13 µM.
The matching figures for `CCCN1CCN(c2ccc(S(=O)(=O)Oc3ccc(F)cc3)cc2)C1=O`: 0.4, 0.7, 23 µM, 14 µM and 33 µM.
With `CCCCN1CCN(c2ccc(S(=O)(=O)Oc3cccc(F)c3)cc2)C1=O`, the results for the “Ratio IC50” value in experiment [1] and in experiment [2] were more than 320 and 250, respectively. Moreover, the IC50 in the experiment with HT-29 is 76 µM; in the experiment with M21 it was more than 100 µM; with MCF7 it was 0.31 µM.
In the same order, the values of `CCCCN1CCN(c2ccc(S(=O)(=O)Oc3ccc(OC)c(OC)c3)cc2)C1=O` are more than 300, 61, 21 µM, more than 100 µM and 0.34 µM.
In the same order, the values of `Cc1cccc(OS(=O)(=O)c2ccc(N3CCN(C)C3=O)cc2)c1` are 0.5, 0.9, 4.3 µM, 2.3 µM and 5.1 µM.
The matching figures for `CCCCN1CCN(c2ccc(S(=O)(=O)Oc3ccccc3OC)cc2)C1=O`: more than 26, more than 26, more than 100 µM, more than 100 µM and 3.8 µM.
As to `CCCN1CCN(c2ccc(S(=O)(=O)Oc3ccc(Cl)cc3)cc2)C1=O`, the “Ratio IC50” value amounted to 1.9 in experiment [1] and 0.8 in experiment [2]. Also, the IC50 turned out to be 15 µM in the experiment with HT-29, 34 µM in the experiment with M21 and 18 µM in the experiment with MCF7.
As for `CCCN1CCN(c2ccc(S(=O)(=O)Oc3ccc(C)cc3)cc2)C1=O`, the “Ratio IC50” value in experiment [1] and in experiment [2] was 0.4 each time. The IC50 with HT-29 came out at 25 µM; in the experiment with M21 it was 28 µM; in the experiment with MCF7 it was 64 µM.
Consider `CN1CCN(c2ccc(S(=O)(=O)Oc3cc(Cl)c(Cl)cc3Cl)cc2)C1=O`, for which the “Ratio IC50” value in experiment [1] is on record as 0.7; in experiment [2] it was 1. For the same compound, the IC50 with HT-29 amounted to 0.6 µM; in the experiment on M21, 0.42 µM; in the experiment with MCF7, 0.63 µM.
The matching figures for `CCCN1CCN(c2ccc(S(=O)(=O)Oc3cccc(C)c3)cc2)C1=O`: 0.3, 0.8, 65 µM, 28 µM and 86 µM.
In the same order, the values of `CCCN1CCN(c2ccc(S(=O)(=O)Oc3cc(OC)cc(OC)c3)cc2)C1=O` are 120, 59, 16 µM, 33 µM and 0.27 µM.
Consider `CCCCN1CCN(c2ccc(S(=O)(=O)Oc3cc(Br)cc(Br)c3)cc2)C1=O`, for which the “Ratio IC50” value in experiment [1] is given as more than 1700; in experiment [2], 740. The figures for the IC50 with HT-29, in the experiment on M21 and in the experiment with MCF7 were 43 µM, more than 100 µM and 0.058 µM, respectively.
For `CCN1CCN(c2ccc(S(=O)(=O)Oc3ccc(OC)c(OC)c3)cc2)C1=O`, the “Ratio IC50” value in experiment [1] came out at 0.9; in experiment [2], 1. Further, the IC50 in the experiment on HT-29 turned out to be 37 µM; with M21, 35 µM; with MCF7, 39.1 µM.
For the compound `CCN1CCN(c2ccc(S(=O)(=O)Oc3cc(OC)cc(OC)c3)cc2)C1=O`, the “Ratio IC50” value in experiment [1] and in experiment [2] was 1.2 each time. In addition, the IC50 in the experiment on HT-29 came out at 4.3 µM; with M21 it was 4.2 µM; with MCF7, 3.5 µM.
With `COc1cc(OC)cc(OS(=O)(=O)c2ccc(N3CCN(C)C3=O)cc2)c1`, the “Ratio IC50” value in experiment [1] was 0.4; in experiment [2] it was 0.9. Besides, the IC50 in the experiment with HT-29 was 0.19 µM; in the experiment on M21, 0.082 µM; with MCF7, 0.23 µM.
The matching figures for `CCCN1CCN(c2ccc(S(=O)(=O)Oc3ccc(OC)cc3)cc2)C1=O`: 1.2, 0.8, 16 µM, 23 µM and 20 µM.

The values are drawn from ChEMBL document CHEMBL4014335, “Activation of Phenyl 4-(2-Oxo-3-alkylimidazolidin-1-yl)benzenesulfonates Prodrugs by CYP1A1 as New Antimitotics Targeting Breast Cancer Cells” (J Med Chem, 2017).
